Results from ChEMBL document CHEMBL3272284, “Drugs derived from cannabinoids. 6. Synthesis of cyclic analogues of dimethylheptylpyran” (1976).
The source made the active and inactive calls. The calls are words filed in the database; no cut-off is given here.

Key:
[1] = test system: Rattus norvegicus; test: Antihypertensive activity in rat assessed as reduction of blood pressure at 0.1 mg/kg, po; format: functional; parameters: scale not given: the % may be the effect or the level left
How it was run: (§1)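 Cardiovascular screen in hypertensive rats. Compounds were given orally and blood pressure was measured after dosing, with readings taken at 3 h and over 24 h. Activity is expressed as percent decrease in blood pressure.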

[2] = test system: Rattus norvegicus; test: Antihypertensive activity in rat assessed as reduction of blood pressure at 10 mg/kg, po after 24 hrs; format: functional; parameters: scale not given: the % may be the effect or the level left; how it was run: as §1
[3] = test system: Mus musculus; test: Central nervous system activity in mouse assessed as fighting at 10 mg/kg, po; format: functional, organism-based; parameters: dose 10 mg/kg
[4] = test system: Rattus norvegicus; test: Antidepressant activity in rat assessed as motor activity at 5 mg/kg, po; format: functional, organism-based; parameters: dose 5 mg/kg
[5] = test system: Mus musculus; test: […] activity in mouse assessed as protection against audiogenic seizure up to 30 mg/kg, po; format: functional, organism-based; parameters: dose 30 mg/kg
[6] = test system: Rattus norvegicus; test: Antihypertensive activity in rat assessed as reduction of blood pressure at 10 mg/kg, po after 3 hrs; format: functional; parameters: scale not given: the % may be the effect or the level left; how it was run: as §1
[7] = test system: Rattus norvegicus; test: Antihypertensive activity in po dosed rat assessed as reduction of blood pressure; format: functional, organism-based; how it was run: as §1

## CCCCCC(C)C(C)c1cc(O)c2c(c1)OC(C)(C)C1=C2CC(C)CC1 (stereo not given)
[1]
  Activity: 8%
[2]
  Activity: 38%

## CCCCCC1Cc2c(cc(O)c3c2OC(C)(C)C2=C3CC(C)CC2)C1C (stereo not given)
[3]
  Activity: inactive
[4]
  Activity: inactive
[5]
  Activity: inactive
[6]
  Activity: 6%

## CCCCCC1Cc2c(cc3c(c2O)C2=C(CCC(C)C2)C(C)(C)O3)C1C (stereo not given)
[3]
  Activity: inactive
[4]
  Activity: inactive
[5]
  Activity: inactive
[7]
  Activity: inactive
